Measured values reported in ChEMBL document CHEMBL1140188, “Photoinduced cytotoxicity and biodistribution of prostate cancer cell-targeted porphyrins” (J Med Chem, 2008).
pIC50: −log10 of the molar value. Numbered stars: 1 amine (or outer) side, 2 acyl side, 3 side chain; on linkers, the order of the positions; unused ones are H or OH. Bridge positions count the residues as written; N and C are the ends. Square brackets hold non-standard residues; d marks the D form. Peptide text beside a SMILES is read from it. I, II: the chains in the order shown. * marks the point of attachment. X1 = O=C(COCC(=O)*)Nc1ccc(-c2c3nc(c(-c4ccccc4)c4ccc([nH]4)c(-c4ccccc4)c4nc(c(-c5ccccc5)c5ccc2[nH]5)C=C4)C=C3)cc1; NH(CH2CH2O)6CH2CO = O=C(COCCOCCOCCOCCOCCOCCN[*:1])[*:2]

Assays:
[1] = Cytotoxicity against human PC3M cells after 24 hrs under dark condition; format: functional, cell-based; conditions: PC-3M
Procedure, shortened: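 PC-3M cells in DMEM/10% FBS were seeded at 10000 cells/cm2 and attached overnight. They were exposed to increasing concentrations up to 100 µM for 24 h in the dark, in quadruplicate wells. Detached cells were washed off and attached cells were trypsinised and counted by hemocytometer. Viability is expressed as % of untreated controls, and IC50 was taken from the curves.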

[2] = Phototoxicity against human PC3M cells after 24 hrs followed by exposure to 1 J/cm'2 light for 20 mins; format: functional, cell-based; conditions: pc-3m
Procedure, shortened: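 PC-3M cells were plated as for the dark assay and loaded with a range of concentrations for 24 h in quadruplicate. After washing, the medium was replaced with DMEM containing 50 mM HEPES, pH 7.4. Cells were irradiated on ice with a 100 W halogen lamp through a 610 nm long-pass filter and a water IR filter for 20 min, about 1 J/cm2. They were then incubated overnight and viable cells counted by hemocytometer relative to controls, giving IC50.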

[3] = Ratio of IC50 for human PC3M cells under dark condition to IC50 for human PC3M cells exposed to 1 J/cm'2 light; format: functional
Procedure, shortened: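 Ratio of the dark IC50 (24 h exposure, hemocytometer viable count) to the light IC50 (24 h loading, then 610 nm long-pass halogen light, about 1 J/cm2, 20 min on ice, overnight incubation, then counting) in PC-3M cells.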

Liver = assay: Biodistribution in human PC3M cells xenografted SCID mouse liver assessed per mg of protein at 1 umol/kg, ip after 24 hrs; format: ADME, organism-based; conditions: in vivo
Procedure, shortened: (§1)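 Male SCID mice carrying PC-3M tumours (2 × 10^6 cells injected into the dorsum between the shoulder blades, grown 5-6 weeks to about 0.1 cm3) received 1.0 µmol/kg ip in 5% dextrose. Tissues were collected at 24 h, solubilised at 37 °C and homogenised. Porphyrin fluorescence (530/645 nm) was read against per-tissue standard curves, vehicle-only background was subtracted, and results are given as pmol/mg tissue protein, mean ± SE, n = 4.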

[4] = Biodistribution in human PC3M cells xenografted SCID mouse tumor assessed per mg of protein at 1 umol/kg, ip after 24 hrs; format: ADME, organism-based, Neoplasm; conditions: in vivo; procedure, shortened: as §1

Drug uptake (Liver) [pmol]	Drug uptake [4] [pmol]	Compound	pIC50 [1]	pIC50 [2]	Ratio IC50 [3]
–	–	CC(C)C[C@H](NC(=O)[C@H](CCCCN)NC(=O)[C@H](CCCCN)NC(=O)[C@H](CCCCN)NC(=O)[C@H](C)NC(=O)[C@H](CCC(N)=O)NC(=O)CNC(=O)[C@H](C)NC(=O)[C@H](CCCCN)NC(=O)[C@H](CCCCN)NC(=O)[C@@H](NC(=O)[C@H](C)NC(=O)[C@H](C)NC(=O)[C@@H]1CCCN1C(=O)[C@H](CCCNC(=N)N)NC(=O)[C@H](CCCCN)NC(=O)COCCOCCOCCOCCOCCOCCNC(=O)COCC(=O)Nc1ccc(-c2c3nc(c(-c4ccccc4)c4ccc([nH]4)c(-c4ccccc4)c4nc(c(-c5ccccc5)c5ccc2[nH]5)C=C4)C=C3)cc1)[C@@H](C)O)C(=O)N[C@@H](CCC(=O)O)C(=O)N[C@@H](CC(=O)O)C(=O)N1CCC[C@H]1C(=O)N[C@@H](CCCNC(=N)N)C(=O)N[C@@H](CCCCN)C(=O)N[C@@H](CCCCN)C(=O)N[C@@H](CCCNC(=N)N)C(=O)N[C@@H](CCCNC(=N)N)C(=O)N[C@@H](CCC(N)=O)C(=O)N[C@@H](CCCNC(=N)N)C(=O)N[C@@H](CCCNC(=N)N)C(=O)N[C@@H](CCCNC(=N)N)C(=O)N1CCC[C@H]1C(=O)N1CCC[C@H]1C(=O)N[C@@H](CCC(N)=O)C(=O)NCC(=O)O (X1-[NH(CH2CH2O)6CH2CO]KRPAATKKAGQAKKKLEDPRKKRRQRRRPPQG-OH)	4.48	5.92	27
16.1	8.1	N=C(N)NCCC[C@H](NC(=O)CNC(=O)COCCOCCOCCOCCOCCOCCNC(=O)COCC(=O)Nc1ccc(-c2c3nc(c(-c4ccccc4)c4ccc([nH]4)c(-c4ccccc4)c4nc(c(-c5ccccc5)c5ccc2[nH]5)C=C4)C=C3)cc1)C(=O)N[C@@H](CCCCN)C(=O)N[C@@H](CCCCN)C(=O)N[C@@H](CCCNC(=N)N)C(=O)N[C@@H](CCCNC(=N)N)C(=O)N[C@@H](CCC(N)=O)C(=O)N[C@@H](CCCNC(=N)N)C(=O)N[C@@H](CCCNC(=N)N)C(=O)N[C@@H](CCCNC(=N)N)C(=O)N1CCC[C@H]1C(=O)N1CCC[C@H]1C(=O)N[C@@H](CCC(N)=O)C(=O)O	4.42	6.40	96
–	–	N=C(N)NCCC[C@H](NC(=O)[C@H](CCCCN)NC(=O)[C@H](CCCNC(=N)N)NC(=O)[C@H](CCCNC(=N)N)NC(=O)CCCC(=O)Nc1ccc(-c2c3nc(c(-c4ccccc4)c4ccc([nH]4)c(-c4ccccc4)c4nc(c(-c5ccccc5)c5ccc2[nH]5)C=C4)C=C3)cc1)C(=O)O	4.97	5.83	7
–	–	CC[C@H](C)[C@H](NC(=O)[C@H](CCCCN)NC(=O)[C@@H](NC(=O)[C@H](CCC(N)=O)NC(=O)[C@H](CCCNC(=N)N)NC(=O)COCCOCCOCCOCCOCCOCCNC(=O)COCC(=O)Nc1ccc(-c2c3nc(c(-c4ccccc4)c4ccc([nH]4)c(-c4ccccc4)c4nc(c(-c5ccccc5)c5ccc2[nH]5)C=C4)C=C3)cc1)[C@@H](C)CC)C(=O)N[C@@H](Cc1c[nH]c2ccccc12)C(=O)N[C@@H](Cc1ccccc1)C(=O)N[C@@H](CCC(N)=O)C(=O)N[C@@H](CC(N)=O)C(=O)N[C@@H](CCCNC(=N)N)C(=O)N[C@@H](CCCNC(=N)N)C(=O)N[C@@H](CCSC)C(=O)N[C@@H](CCCCN)C(=O)N[C@@H](Cc1c[nH]c2ccccc12)C(=O)N[C@@H](CCCCN)C(=O)N[C@@H](CCCCN)C(=O)N[C@@H](C)C(=O)N1CCC[C@H]1C(=O)N1CCC[C@H]1C(=O)N[C@@H](CCCCN)C(=O)N[C@@H](CCCCN)C(=O)N[C@@H](CCCCN)C(=O)N[C@@H](CCCNC(=N)N)C(=O)N[C@@H](CCCCN)C(=O)N[C@H](C(=O)NCC(=O)O)C(C)C (X1-[NH(CH2CH2O)6CH2CO]RQIKIWFQNRRMKWKKAPPKKKRKVG-OH)	4.94	5.87	8.5
–	–	Oc1cccc(-c2c3nc(c(-c4cccc(O)c4)c4ccc([nH]4)c(-c4cccc(O)c4)c4ccc([nH]4)c(-c4cccc(O)c4)c4nc2CC4)C=C3)c1	4.79	5.79	–
–	–	CC(C)[C@H](NC(=O)[C@H](CCCCN)NC(=O)[C@H](CCCNC(=N)N)NC(=O)[C@H](CCCCN)NC(=O)[C@H](CCCCN)NC(=O)[C@H](CCCCN)NC(=O)[C@@H]1CCCN1C(=O)CNC(=O)COCCOCCOCCOCCOCCOCCNC(=O)C[C@H](NC(=O)COCC(=O)Nc1ccc(-c2c3nc(c(-c4ccccc4)c4ccc([nH]4)c(-c4ccccc4)c4nc(c(-c5ccccc5)c5ccc2[nH]5)C=C4)C=C3)cc1)C(=O)NCCOCCOCCOCCOCCOCCOCC(=O)NCC(=O)N1CCC[C@H]1C(=O)N[C@@H](CCCCN)C(=O)N[C@@H](CCCCN)C(=O)N[C@@H](CCCCN)C(=O)N[C@@H](CCCNC(=N)N)C(=O)N[C@@H](CCCCN)C(=O)N[C@H](C(=O)O)C(C)C)C(=O)O (I: X1-D[NH(CH2CH2O)6CH2CO]GPKKKRKV-OH / II: [NH(CH2CH2O)6CH2CO]GPKKKRKV-OH; amide I:1-II:N)	4.68	5.53	7
